Laboratory results published in ChEMBL document CHEMBL1687826, “Flow cytometry as a tool to determine the effects of cell wall-active antibiotics on vancomycin-susceptible and -resistant Enterococcus faecalis strains” (Antimicrob Agents Chemother, 2011).
Calls of active or inactive are those of the source. No cut-off for these calls is given here.

Key:
Enterococcus faecalis [1] = experiment: Antibacterial activity against […] Enterococcus faecalis BM4275 using BHI broth by macrodilution method; format: functional
In short: (§1)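 Macrodilution per CLSI in BHI broth at 37°C, with 50 μg/ml free Ca2+ for daptomycin; MIC read as lowest concentration with no growth after 1 day.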

Enterococcus faecalis [2] = experiment: Antibacterial activity against vancomycin-susceptible Enterococcus faecalis JH2-2 using BHI broth by macrodilution method; format: functional; in short: as §1
Enterococcus faecalis [3] = experiment: Antibacterial activity against […] Enterococcus faecalis BM4316 using BHI broth by macrodilution method; format: functional; in short: as §1
Enterococcus faecalis [4] = experiment: Drug uptake in vancomycin[…]-type Enterococcus faecalis BM4275 assessed as red-fluorescent bacteria at 1 times MIC after 1 hr by confocal microscopy
Enterococcus faecalis [5] = experiment: Drug uptake in vancomycin[…]-type Enterococcus faecalis BM4316 assessed as red-fluorescent bacteria at 1 times MIC after 1 hr by confocal microscopy
Enterococcus faecalis [6] = experiment: Drug uptake in vancomycin-susceptible Enterococcus faecalis JH2-2 assessed as red-fluorescent bacteria at 1 times MIC after 1 hr by confocal microscopy
Enterococcus faecalis [7] = experiment: Antibacterial activity against vancomycin-susceptible Enterococcus faecalis JH2-2 assessed as dismorphic bacterial chains at 1 times MIC after 1 hr using BacLight Live/Dead kit by confocal microscopy
Enterococcus faecalis [8] = experiment: Antibacterial activity against […] Enterococcus faecalis BM4275 assessed as decrease in bacterial count at 4 times MIC after 180 mins using BHI broth; format: functional, organism-based
In short: (§2)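 Exponential-phase suspension (10^5 CFU/ml) in BHI, 37°C, exposed to 4× MIC for 180 min alongside antibiotic-free control; daptomycin medium carried 50 μg/ml free Ca2+. Survivors counted on BHI agar; value is mean difference in log10 CFU/ml with versus without antibiotic, 4 independent experiments, mean ± SD.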

Enterococcus faecalis [9] = experiment: Antibacterial activity against vancomycin-susceptible Enterococcus faecalis JH2-2 assessed as decrease in bacterial count at 4 times MIC after 180 mins using BHI broth; format: functional, organism-based; in short: as §2
Enterococcus faecalis [10] = experiment: Antibacterial activity against […] Enterococcus faecalis BM4275 assessed as dismorphic bacterial chains at 1 times MIC after 1 hr by confocal microscopy
Enterococcus faecalis [11] = experiment: Antibacterial activity against vancomycin-susceptible Enterococcus faecalis JH2-2 assessed as increase in cell size at 0.25 times MIC after 30 to 90 mins by flow cytometric analysis relative to control; format: functional, organism-based
In short: (§3)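 10^5 CFU/ml exponential cells in BHI, 37°C, exposed to 0.25× or 1× MIC (daptomycin with 50 μg/ml free Ca2+) for 30, 60, 90 min, then diluted to ca. 10^4 CFU/ml in PBS. Flow cytometry forward scatter, log amplifiers, 5,000 events; % increase in size versus untreated control, triplicate, mean ± SD; Kruskal-Wallis then Mann-Whitney.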

Enterococcus faecalis [12] = experiment: Antibacterial activity against […] Enterococcus faecalis BM4316 assessed as dismorphic bacterial chains at 1 times MIC after 1 hr by confocal microscopy
Enterococcus faecalis [13] = experiment: Antibacterial activity against vancomycin-susceptible Enterococcus faecalis JH2-2 assessed as membrane potential/size ratio at 0.25 to 1 times MIC after 1 hr by flow cytometry
Enterococcus faecalis [14] = experiment: Antibacterial activity against […] Enterococcus faecalis BM4316 assessed as increase in cell size at 0.25 times MIC after 30 to 90 mins by flow cytometric analysis relative to control; format: functional, organism-based; in short: as §3
Enterococcus faecalis [15] = experiment: Antibacterial activity against […] Enterococcus faecalis BM4275 assessed as membrane potential/size ratio at 0.25 to 1 times MIC after 1 hr […]; format: functional, organism-based
Enterococcus faecalis [16] = experiment: Antibacterial activity against […] Enterococcus faecalis BM4316 assessed as decrease in bacterial count at 4 times MIC after 180 mins using BHI broth; format: functional, organism-based; in short: as §2
Enterococcus faecalis [17] = experiment: Antibacterial activity against […] Enterococcus faecalis BM4316 assessed as membrane potential/size ratio at 0.25 to 1 times MIC after 1 hr […]; format: functional, organism-based
Enterococcus faecalis [18] = experiment: Antibacterial activity against vancomycin-susceptible Enterococcus faecalis JH2-2 assessed as increase in cell size at 1 times MIC after 30 to 90 mins by flow cytometric analysis relative to control; format: functional, organism-based
In short: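 Exponentially growing cells at 10^5 CFU/ml in BHI broth at 37°C were exposed to 0.25× or 1× MIC and sampled at 30, 60 and 90 min. Untreated controls were run alongside. Cells were diluted to ca. 10^4 CFU/ml in PBS and gated on log forward scatter for 5,000 events. Runs were in triplicate, reported as mean % size increase versus control.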

Enterococcus faecalis [19] = experiment: Antibacterial activity against vancomycin-susceptible Enterococcus faecalis JH2-2 assessed as change in CFU count at 1 times MIC after 30 to 90 mins; format: functional, organism-based
In short: (§4)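 Exponentially growing cells, 10^5 CFU/ml in BHI at 37°C, exposed to 1× MIC antibiotic (daptomycin medium with 50 μg/ml free Ca2+) for 30, 60 and 90 min; viable counts by enumeration on BHI agar.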

Enterococcus faecalis [20] = experiment: Antibacterial activity against […] Enterococcus faecalis BM4316 assessed as change in CFU count at 1 times MIC after 30 to 90 mins; format: functional, organism-based; in short: as §4
Enterococcus faecalis [21] = experiment: Antibacterial activity against […] Enterococcus faecalis BM4275 assessed as change in CFU count at 1 times MIC after 30 to 90 mins; format: functional, organism-based; in short: as §4
Enterococcus faecalis [22] = experiment: Antibacterial activity against […] Enterococcus faecalis BM4316 assessed as increase in cell size at 1 times MIC after 30 to 90 mins by flow cytometric analysis relative to control; format: functional, organism-based; in short: as §3
Enterococcus faecalis [23] = experiment: Antibacterial activity against […] Enterococcus faecalis BM4275 assessed as increase in cell size at 1 times MIC after 30 to 90 mins by flow cytometric analysis relative to control; format: functional, organism-based; in short: as §3
Staphylococcus aureus = experiment: Antibacterial activity against Staphylococcus aureus ATCC 29213 assessed as cells with altered cell wall morphology at 8 times MIC after 60 mins; format: functional
Enterococcus faecalis [24] = experiment: Antibacterial activity against […] Enterococcus faecalis BM4275 assessed as increase in cell size at 0.25 times MIC after 30 to 90 mins by flow cytometric analysis relative to control; format: functional, organism-based; in short: as §3

SMILES | Activity (Enterococcus faecalis [1]) [µg/mL] | Activity (Enterococcus faecalis [2]) [µg/mL] | Activity (Enterococcus faecalis [3]) [µg/mL] | Drug uptake (Enterococcus faecalis [4]) | Drug uptake (Enterococcus faecalis [5]) | Drug uptake (Enterococcus faecalis [6]) | Activity (Enterococcus faecalis [7]) | Activity (Enterococcus faecalis [8]) | Activity (Enterococcus faecalis [9]) | Activity (Enterococcus faecalis [10]) | Activity (Enterococcus faecalis [11]) | Activity (Enterococcus faecalis [12]) | Activity (Enterococcus faecalis [13]) | Activity (Enterococcus faecalis [14]) | Activity (Enterococcus faecalis [15]) | Activity (Enterococcus faecalis [16]) | Activity (Enterococcus faecalis [17]) | Activity (Enterococcus faecalis [18]) | Activity (Enterococcus faecalis [24]) | also measured
CN[C@H](CC(C)C)C(=O)N[C@H]1C(=O)N[C@@H](CC(N)=O)C(=O)N[C@H]2C(=O)N[C@H]3C(=O)N[C@H](C(=O)N[C@H](C(=O)O)c4cc(O)cc(O)c4-c4cc3ccc4O)[C@H](O)c3ccc(c(Cl)c3)Oc3cc2cc(c3O[C@@H]2O[C@H](CO)[C@@H](O)[C@H](O)[C@H]2O[C@H]2C[C@](C)(NCCCCNc3cc(C(F)(F)F)nc4cc(Cl)ccc34)[C@H](O)[C@H](C)O2)Oc2ccc(cc2Cl)[C@H]1O [listing 1 of 2 here] | 2 | 0.5 | 4 | – | – | – | – | – | – | – | – | – | – | – | – | – | – | – | – | –
CN[C@H](CC(C)C)C(=O)N[C@H]1C(=O)N[C@@H](CC(N)=O)C(=O)N[C@H]2C(=O)N[C@H]3C(=O)N[C@H](C(=O)N[C@H](C(=O)O)c4cc(O)cc(O)c4-c4cc3ccc4O)[C@H](O)c3ccc(c(Cl)c3)Oc3cc2cc(c3O[C@@H]2O[C@H](CO)[C@@H](O)[C@H](O)[C@H]2O[C@H]2C[C@](C)(NCCCCNc3cc(C(F)(F)F)nc4cc(Cl)ccc34)[C@H](O)[C@H](C)O2)Oc2ccc(cc2Cl)[C@H]1O [listing 2 of 2 here] | – | – | – | Active | Active | Active | – | – | – | – | – | – | – | – | – | – | – | – | – | –
CN[C@H](CC(C)C)C(=O)N[C@H]1C(=O)N[C@@H](CC(N)=O)C(=O)N[C@H]2C(=O)N[C@H]3C(=O)N[C@H](C(=O)N[C@@H](C(=O)O)c4cc(O)cc(O)c4-c4cc3ccc4O)[C@H](O)c3ccc(c(Cl)c3)Oc3cc2cc(c3O[C@@H]2O[C@H](CO)[C@@H](O)[C@H](O)[C@H]2O[C@H]2C[C@](C)(NCCCCNc3cc(C(F)(F)F)nc4cc(Cl)ccc34)[C@H](O)[C@H](C)O2)Oc2ccc(cc2Cl)[C@H]1O | – | – | – | – | – | – | inactive | Active | Active | inactive | Active | inactive | inactive | Active | inactive | Active | inactive | – | – | –
CCCCCCCCCC(=O)N[C@@H](Cc1c[nH]c2ccccc12)C(=O)N[C@H](CC(N)=O)C(=O)N[C@@H](CC(=O)O)C(=O)N[C@@H]1C(=O)NCC(=O)N[C@@H](CCCN)C(=O)N[C@@H](CC(=O)O)C(=O)N[C@H](C)C(=O)N[C@@H](CC(=O)O)C(=O)NCC(=O)N[C@H](CO)C(=O)N[C@@H]([C@H](C)CC(=O)O)C(=O)N[C@@H](CC(=O)c2ccccc2N)C(=O)O[C@@H]1C | 2 | 2 | 2 | Active | Active | Active | Active | Active | Active | Active | Active | Active | inactive | Active | inactive | Active | inactive | Active | Active | Activity (Enterococcus faecalis [19]): Active; Activity (Enterococcus faecalis [20]): Active; Activity (Enterococcus faecalis [21]): Active; Activity (Enterococcus faecalis [22]): Active; Activity (Enterococcus faecalis [23]): Active; Activity (Staphylococcus aureus): >90%
CN[C@H](CC(C)C)C(=O)N[C@H]1C(=O)N[C@@H](CC(N)=O)C(=O)N[C@H]2C(=O)N[C@H]3C(=O)N[C@H](C(=O)N[C@H](C(=O)O)c4cc(O)cc(O)c4-c4cc3ccc4O)[C@H](O)c3ccc(c(Cl)c3)Oc3cc2cc(c3O[C@@H]2O[C@H](CO)[C@@H](O)[C@H](O)[C@H]2O[C@H]2C[C@](C)(N)[C@H](O)[C@H](C)O2)Oc2ccc(cc2Cl)[C@H]1O [VANCOMYCIN] | 256 | 4 | 512 | Active | Active | Active | inactive | Active | Active | inactive | Active | inactive | inactive | – | inactive | Active | inactive | Active | – | –
CCCCCCCCCCNCCN[C@@]1(C)C[C@H](O[C@H]2[C@H](Oc3c4cc5cc3Oc3ccc(cc3Cl)[C@@H](O)[C@@H](NC(=O)[C@@H](CC(C)C)NC)C(=O)N[C@@H](CC(N)=O)C(=O)N[C@H]5C(=O)N[C@H]3C(=O)N[C@H](C(=O)N[C@H](C(=O)O)c5cc(O)c(CNCP(=O)(O)O)c(O)c5-c5cc3ccc5O)[C@H](O)c3ccc(c(Cl)c3)O4)O[C@H](CO)[C@@H](O)[C@@H]2O)O[C@@H](C)[C@H]1O [TELAVANCIN] | 1 | 1 | 4 | Active | Active | Active | inactive | Active | Active | inactive | Active | inactive | inactive | Active | inactive | Active | inactive | – | Active | –
